This passage reports IC50 results from ChEMBL document CHEMBL5108074 (J Med Chem, 2022).

Assay [1] concerns the target Voltage-gated inwardly rectifying potassium channel KCNH2 (Homo sapiens, UniProt Q12809). The experiment in a line: Inhibition of hERG expressed in CHO cells by whole cell patch clamp assay. It counts as toxicity, cell-based. The essentials: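 hERG K+ current recorded by automated whole-cell patch clamp in CHO cells stably expressing hERG. Concentrations tested up to a maximum of 33 μM.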

In assay [2] the target is T1, Cytochrome P450 1A2 (Homo sapiens, UniProt P05177).
T1 sequence (P05177 whole entry): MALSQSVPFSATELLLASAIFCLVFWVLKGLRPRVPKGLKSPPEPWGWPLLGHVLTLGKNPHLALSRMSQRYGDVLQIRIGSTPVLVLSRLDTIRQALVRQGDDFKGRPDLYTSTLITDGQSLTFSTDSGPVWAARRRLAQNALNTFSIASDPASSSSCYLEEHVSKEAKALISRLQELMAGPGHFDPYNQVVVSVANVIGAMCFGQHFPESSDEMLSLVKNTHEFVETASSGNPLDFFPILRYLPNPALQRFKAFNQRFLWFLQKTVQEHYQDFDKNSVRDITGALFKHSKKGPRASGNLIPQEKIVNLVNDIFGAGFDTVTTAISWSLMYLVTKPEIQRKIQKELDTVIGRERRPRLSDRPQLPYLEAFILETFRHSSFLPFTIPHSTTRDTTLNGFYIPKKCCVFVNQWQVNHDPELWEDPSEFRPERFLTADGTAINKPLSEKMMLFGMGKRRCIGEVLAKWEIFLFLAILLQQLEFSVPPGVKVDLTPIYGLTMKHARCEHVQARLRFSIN
Briefly: Inhibition of CYP1A2 in human liver microsomes assessed as reduction in acetaminophen metabolite formation incubated for 30 mins in presence of NADPH by LC-MS/MS analysis. In kind it is ADME, Microsome. On the technique in general: Microsomes from liver hold many membrane-bound enzymes, among them those of drug oxidation.

Assay [3] addresses Cytochrome P450 2B6 (Homo sapiens, UniProt P20813). Briefly: Inhibition of CYP2B6 in human liver microsomes assessed as reduction in hydroxybupropion metabolite formation incubated for 30 mins in presence of NADPH by LC-MS/MS analysis. In kind it is ADME, Microsome.
Assay [4] deals with Cytochrome P450 2D6 (Homo sapiens, UniProt P10635). The experiment in a line: Inhibition of CYP2D6 in human liver microsomes assessed as reduction in dextrorphan metabolite formation incubated for 30 mins in presence of NADPH by LC-MS/MS analysis. In kind it is ADME, Microsome.
The target in assay [5] is Cytochrome P450 3A4 (Homo sapiens, UniProt P08684). Briefly: Inhibition of CYP3A4 in human liver microsomes assessed as reduction in 6beta-hydroxytestosterone metabolite formation using testosterone as substrate incubated for 30 mins in presence of NADPH by LC-MS/MS analysis. In kind it is ADME, Microsome.
Sequence of Cytochrome P450 3A4 (P08684 whole entry): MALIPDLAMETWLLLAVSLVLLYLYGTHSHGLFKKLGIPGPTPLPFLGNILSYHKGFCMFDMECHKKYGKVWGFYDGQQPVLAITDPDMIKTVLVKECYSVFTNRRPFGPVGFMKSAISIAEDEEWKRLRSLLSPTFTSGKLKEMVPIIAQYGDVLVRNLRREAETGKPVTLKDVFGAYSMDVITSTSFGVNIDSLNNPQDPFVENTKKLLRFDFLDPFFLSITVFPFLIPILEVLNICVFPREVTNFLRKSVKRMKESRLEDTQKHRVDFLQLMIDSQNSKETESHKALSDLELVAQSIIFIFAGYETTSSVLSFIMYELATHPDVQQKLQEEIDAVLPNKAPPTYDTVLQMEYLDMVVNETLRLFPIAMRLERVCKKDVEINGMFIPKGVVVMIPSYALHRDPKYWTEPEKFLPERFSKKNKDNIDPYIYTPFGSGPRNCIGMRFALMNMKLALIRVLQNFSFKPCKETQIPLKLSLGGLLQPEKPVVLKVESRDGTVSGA

Sequence of Cytochrome P450 2D6 (P10635 whole entry): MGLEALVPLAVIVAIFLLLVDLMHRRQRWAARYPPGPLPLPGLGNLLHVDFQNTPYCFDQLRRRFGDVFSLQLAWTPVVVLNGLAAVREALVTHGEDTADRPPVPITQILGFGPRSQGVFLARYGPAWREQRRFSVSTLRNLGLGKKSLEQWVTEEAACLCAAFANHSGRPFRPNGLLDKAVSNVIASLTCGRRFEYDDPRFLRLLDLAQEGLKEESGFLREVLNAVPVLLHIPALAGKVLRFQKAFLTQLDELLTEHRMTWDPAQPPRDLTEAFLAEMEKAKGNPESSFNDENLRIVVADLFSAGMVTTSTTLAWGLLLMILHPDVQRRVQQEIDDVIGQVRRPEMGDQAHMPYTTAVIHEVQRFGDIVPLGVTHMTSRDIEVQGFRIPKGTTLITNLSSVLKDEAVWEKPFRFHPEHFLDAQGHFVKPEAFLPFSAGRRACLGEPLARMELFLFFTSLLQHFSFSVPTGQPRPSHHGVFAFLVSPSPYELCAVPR
Sequence of Voltage-gated inwardly rectifying potassium channel KCNH2 (Q12809 whole entry): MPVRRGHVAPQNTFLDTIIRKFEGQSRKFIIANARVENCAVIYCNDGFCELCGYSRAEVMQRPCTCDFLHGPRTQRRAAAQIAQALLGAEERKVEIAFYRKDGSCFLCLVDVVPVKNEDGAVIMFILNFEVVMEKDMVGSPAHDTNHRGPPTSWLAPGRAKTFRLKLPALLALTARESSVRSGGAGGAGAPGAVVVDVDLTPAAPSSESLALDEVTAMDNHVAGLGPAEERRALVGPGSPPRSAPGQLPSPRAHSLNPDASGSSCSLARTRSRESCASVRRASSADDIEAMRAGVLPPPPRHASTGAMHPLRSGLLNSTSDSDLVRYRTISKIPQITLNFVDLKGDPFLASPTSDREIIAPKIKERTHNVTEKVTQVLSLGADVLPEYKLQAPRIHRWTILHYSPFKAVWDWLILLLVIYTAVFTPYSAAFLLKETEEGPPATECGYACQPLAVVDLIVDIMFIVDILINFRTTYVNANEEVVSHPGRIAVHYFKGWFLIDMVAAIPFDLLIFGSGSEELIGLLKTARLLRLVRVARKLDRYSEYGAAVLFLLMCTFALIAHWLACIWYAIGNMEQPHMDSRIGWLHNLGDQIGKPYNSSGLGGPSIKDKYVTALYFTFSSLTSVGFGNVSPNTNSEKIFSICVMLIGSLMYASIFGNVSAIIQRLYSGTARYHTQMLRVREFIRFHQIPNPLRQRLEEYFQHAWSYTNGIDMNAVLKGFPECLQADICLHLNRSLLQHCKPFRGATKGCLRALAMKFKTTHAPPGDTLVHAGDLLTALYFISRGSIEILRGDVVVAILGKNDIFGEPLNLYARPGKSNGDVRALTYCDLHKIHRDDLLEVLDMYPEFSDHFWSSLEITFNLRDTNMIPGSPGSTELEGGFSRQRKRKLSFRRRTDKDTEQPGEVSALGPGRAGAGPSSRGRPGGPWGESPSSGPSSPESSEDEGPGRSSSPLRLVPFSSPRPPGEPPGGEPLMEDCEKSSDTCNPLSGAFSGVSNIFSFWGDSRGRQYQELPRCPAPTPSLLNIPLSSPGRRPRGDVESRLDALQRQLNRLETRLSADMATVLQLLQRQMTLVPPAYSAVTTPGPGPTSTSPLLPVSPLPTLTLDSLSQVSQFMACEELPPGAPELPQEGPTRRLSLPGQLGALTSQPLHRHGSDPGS
Sequence of Cytochrome P450 2B6 (P20813 whole entry): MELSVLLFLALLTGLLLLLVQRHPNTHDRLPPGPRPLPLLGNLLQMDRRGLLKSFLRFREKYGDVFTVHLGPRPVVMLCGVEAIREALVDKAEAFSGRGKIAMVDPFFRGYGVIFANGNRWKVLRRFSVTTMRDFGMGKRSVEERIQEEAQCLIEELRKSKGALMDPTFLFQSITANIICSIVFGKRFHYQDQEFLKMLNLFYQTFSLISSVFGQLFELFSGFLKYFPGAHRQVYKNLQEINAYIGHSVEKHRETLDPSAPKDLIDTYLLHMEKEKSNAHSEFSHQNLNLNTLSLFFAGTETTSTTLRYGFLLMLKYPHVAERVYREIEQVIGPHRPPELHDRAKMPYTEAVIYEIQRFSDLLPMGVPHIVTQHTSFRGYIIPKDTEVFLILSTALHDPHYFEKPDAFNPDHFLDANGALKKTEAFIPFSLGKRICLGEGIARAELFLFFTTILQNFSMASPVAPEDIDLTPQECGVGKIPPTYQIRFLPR

As a reminder, the IC50 is the concentration that gives 50% inhibition. As to `COCc1nn(Cc2ccc(Cn3ccccc3=O)cc2)cc1C(=O)NCc1nccc(OC)c1F` [SEBETRALSTAT], the IC50 in assay [1] is greater than 33 µM; in assay [2] it was greater than 25 µM; in assay [3], greater than 25 µM; in assay [4] it was greater than 25 µM; in assay [5], greater than 25 µM.
